Measurements reported in ChEMBL document CHEMBL3102723, “Design, synthesis and anti-inflammatory evaluation of novel 5-benzylidene-3,4-dihalo-furan-2-one derivatives” (Eur J Med Chem, 2014).
Values belong to the compound of their own block, whether it stands above or below them. The source made the active and inactive calls. The calls are words filed in the database; no cut-off is given here.

Legend:
RAW264.7 [1] = assay: Antiinflammatory activity in mouse RAW264.7 cells assessed as inhibition of LPS-induced nitric oxide release at 10 uM treated 2 hrs before LPS challenge measured after 48 hrs by Griess assay relative to control; format: functional
[2] = Cytotoxicity against mouse RAW264.7 cells assessed as cell viability at 5 uM after 48 hrs by MTT assay relative to control; format: cell-based; details: read-out: Activity
Outline: (§1)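 MTT assay. RAW264.7 cells at 4 × 10^3 cells/well, cultured 16 h, then exposed to compounds diluted in DMEM for 48 h. MTT (0.5 mg/mL) added for 4 h, formazan dissolved in DMSO, OD570 read. Viability = compound OD570/blank OD570 × 100%, with the medium-only blank set as 100%. Three independent experiments.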

[3] = molecular target: T1, Peroxisome proliferator-activated receptor gamma (Mus musculus) (UniProt P37238); assay: Inhibition of PPARgamma in mouse RAW264.7 cells assessed as inhibition of LPS-induced JNK phosphorylation at 10 uM after 4 hrs by Western blot analysis in presence of PPARgamma antagonist GW9662; format: cell-based
T1 sequence (whole entry): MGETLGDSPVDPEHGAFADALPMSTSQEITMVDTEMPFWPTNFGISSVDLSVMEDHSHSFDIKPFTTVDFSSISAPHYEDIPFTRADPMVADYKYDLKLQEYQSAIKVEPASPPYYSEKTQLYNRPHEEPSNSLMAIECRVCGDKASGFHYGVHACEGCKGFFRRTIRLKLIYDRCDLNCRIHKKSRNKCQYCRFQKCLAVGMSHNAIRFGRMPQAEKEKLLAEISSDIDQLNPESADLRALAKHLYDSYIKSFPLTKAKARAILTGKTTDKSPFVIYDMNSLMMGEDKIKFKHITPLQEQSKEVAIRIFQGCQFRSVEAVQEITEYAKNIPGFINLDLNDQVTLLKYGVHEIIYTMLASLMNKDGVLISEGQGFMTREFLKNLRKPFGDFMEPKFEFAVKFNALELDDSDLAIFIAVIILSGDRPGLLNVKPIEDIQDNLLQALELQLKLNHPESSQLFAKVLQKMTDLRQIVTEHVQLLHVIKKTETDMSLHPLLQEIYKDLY
Outline: (§2)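 RAW264.7 cells at 2 × 10^6 per well, cultured 18 h, then given fresh medium with compounds plus 500 ng/mL LPS for 4 h, with GW9662 at 5 where included. Lysates clarified at 14,000 × g, protein by BCA, equal loads on SDS-PAGE. Blots blocked in 5% milk/TBST, primary antibodies 1:1000 overnight, secondary 1:1000 90 min, ECL detection. Means ± SD (n = 3).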

[4] = molecular target: T1, Peroxisome proliferator-activated receptor gamma (Mus musculus); assay: Inhibition of PPARgamma in mouse RAW264.7 cells assessed as inhibition of LPS-induced p38 MAPK phosphorylation at 10 uM after 4 hrs by Western blot analysis in presence of PPARgamma antagonist GW9662; format: cell-based; outline: as §2
[5] = molecular target: T1, Peroxisome proliferator-activated receptor gamma (Mus musculus); assay: Inhibition of PPARgamma in mouse RAW264.7 cells assessed as inhibition of LPS-induced ERK1/2 phosphorylation at 10 uM after 4 hrs by Western blot analysis; format: cell-based; outline: as §2
[6] = molecular target: T1, Peroxisome proliferator-activated receptor gamma (Mus musculus); assay: Inhibition of PPARgamma in mouse RAW264.7 cells assessed as inhibition of LPS-induced IkappaBalpha phosphorylation at 10 uM after 4 hrs by Western blot analysis in presence of PPARgamma antagonist GW9662; format: cell-based; outline: as §2
RAW264.7 [7] = assay: Antiinflammatory activity in mouse RAW264.7 cells assessed as inhibition of LPS-induced IL-6 release at 10 uM treated 2 hrs before LPS challenge measured by ELISA; format: functional, cell-based; details: TDE = time-dependent effect
RAW264.7 [8] = assay: Antiinflammatory activity in mouse RAW264.7 cells assessed as inhibition of LPS-induced TNF-alpha release at 10 uM treated 2 hrs before LPS challenge measured after 6 hrs by ELISA (reference value: 5.9 +/- 0.5 pg/ml); format: functional
[9] = molecular target: T1, Peroxisome proliferator-activated receptor gamma (Mus musculus); assay: Inhibition of PPARgamma in mouse RAW264.7 cells assessed as inhibition of LPS-induced p38 MAPK phosphorylation at 10 uM after 4 hrs by Western blot analysis; format: cell-based; outline: as §2
RAW264.7 [10] = assay: Antiinflammatory activity in mouse RAW264.7 cells assessed as inhibition of LPS-induced IL-6 release at 10 uM treated 2 hrs before LPS challenge measured after 12 hrs by ELISA (reference value: 13.9 +/- 2.6 pg/ml); format: functional
RAW264.7 [11] = assay: Antiinflammatory activity in mouse RAW264.7 cells assessed as inhibition of LPS-induced TNF-alpha release at 10 uM treated 2 hrs before LPS challenge measured after 24 hrs by ELISA (reference value: 38.3 +/- 3.3 pg/ml); format: functional
RAW264.7 [12] = assay: Antiinflammatory activity in mouse RAW264.7 cells assessed as inhibition of LPS-induced IL-6 release at 10 uM treated 2 hrs before LPS challenge measured after 6 hrs by ELISA (reference value: 7.2 +/- 0.9 pg/ml); format: functional
[13] = molecular target: T1, Peroxisome proliferator-activated receptor gamma (Mus musculus); assay: Inhibition of PPARgamma in mouse RAW264.7 cells assessed as inhibition of LPS-induced IkappaBalpha phosphorylation at 10 uM after 4 hrs by Western blot analysis; format: cell-based; outline: as §2
RAW264.7 [14] = assay: Antiinflammatory activity in mouse RAW264.7 cells assessed as inhibition of LPS-induced TNF-alpha release at 10 uM treated 2 hrs before LPS challenge measured after 12 hrs by ELISA (reference value: 11.8 +/- 1.2 pg/ml); format: functional
[15] = molecular target: T1, Peroxisome proliferator-activated receptor gamma (Mus musculus); assay: Inhibition of PPARgamma in mouse RAW264.7 cells assessed as inhibition of LPS-induced NF-kappaB 65 phosphorylation at 10 uM after 4 hrs by Western blot analysis; format: cell-based; outline: as §2
RAW264.7 [16] = assay: Antiinflammatory activity in mouse RAW264.7 cells assessed as inhibition of LPS-induced TNF-alpha release at 10 uM treated 2 hrs before LPS challenge measured by ELISA; format: functional, cell-based; details: TDE = time-dependent effect
[17] = molecular target: T1, Peroxisome proliferator-activated receptor gamma (Mus musculus); assay: Inhibition of PPARgamma in mouse RAW264.7 cells assessed as inhibition of LPS-induced JNK phosphorylation at 10 uM after 4 hrs by Western blot analysis; format: cell-based; outline: as §2
RAW264.7 [18] = assay: Antiinflammatory activity in mouse RAW264.7 cells assessed as inhibition of LPS-induced IL-6 release at 10 uM treated 2 hrs before LPS challenge measured after 24 hrs by ELISA (reference value: 45.1 +/- 5.6 pg/ml); format: functional
[19] = molecular target: T1, Peroxisome proliferator-activated receptor gamma (Mus musculus); assay: Inhibition of PPARgamma in mouse RAW264.7 cells assessed as inhibition of LPS-induced NF-kappaB 65 phosphorylation at 10 uM after 4 hrs by Western blot analysis in presence of PPARgamma antagonist GW9662; format: cell-based; outline: as §2
[20] = molecular target: T1, Peroxisome proliferator-activated receptor gamma (Mus musculus); assay: Inhibition of PPARgamma in mouse RAW264.7 cells assessed as inhibition of LPS-induced ERK1/2 phosphorylation at 10 uM after 4 hrs by Western blot analysis in presence of PPARgamma antagonist GW9662; format: cell-based; outline: as §2
[21] = Cytotoxicity against mouse RAW264.7 cells assessed as cell viability at 10 uM after 48 hrs by MTT assay relative to control; format: cell-based; details: read-out: Activity; outline: as §1

Compound: O=C1O/C(=C\c2ccc(OCCc3ccccn3)cc2)C(Cl)=C1Cl
- inhibition at 10 µM (RAW264.7 [1]): 20.2%

Compound: O=C1O/C(=C\c2ccc(OCCc3ccccn3)cc2)C(Br)=C1Br
- inhibition at 10 µM (RAW264.7 [1]): 38%

Compound: O=C1O/C(=C\c2ccc(OCc3ccccn3)cc2)C(Br)=C1Br
- inhibition at 10 µM (RAW264.7 [1]): 29.2%

Compound: CCOc1cc(/C=C2\OC(=O)C(Br)=C2Br)ccc1OCCc1ccccn1
- inhibition at 10 µM (RAW264.7 [1]): 62.9%

Compound: O=C1O/C(=C\c2ccc(OCc3ccccn3)cc2)C(Cl)=C1Cl
- inhibition at 10 µM (RAW264.7 [1]): 16.3%

Compound: COc1cc(/C=C2\OC(=O)C(Br)=C2Br)ccc1OCCc1ccccn1
- inhibition at 10 µM (RAW264.7 [1]): 54.7%

Compound: Cc1nc(C)c(COc2ccc(/C=C3\OC(=O)C(Br)=C3Br)cc2)nc1C
- inhibition at 10 µM (RAW264.7 [1]): 30.1%

Compound: COc1cc(/C=C2\OC(=O)C(Br)=C2Br)ccc1OCc1ccccn1
- inhibition at 10 µM (RAW264.7 [1]): 33.9%

Compound: O=C(Nc1ccccc1)c1cc([N+](=O)[O-])ccc1Cl
- viability at 48 h, 5 µM [2]: 101%

- inhibition [3]: inactive
- inhibition [4]: inactive
- inhibition [5]: Active
- inhibition [6]: inactive
- inhibition [9]: Active
- inhibition [13]: Active
- inhibition [15]: Active
- inhibition [17]: Active
- inhibition [19]: inactive
- inhibition [20]: inactive
Compound: CCOc1cc(/C=C2\OC(=O)C(Br)=C2Br)ccc1OCCc1ccc(CC)cn1
- inhibition (RAW264.7 [7]): tde
- Activity (RAW264.7 [8]): 323.8 pg/mL
- Activity (RAW264.7 [10]): 902.2 pg/mL
- inhibition at 10 µM (RAW264.7 [1]): 80.1%
- Activity (RAW264.7 [11]): 1044.2 pg/mL
- Activity (RAW264.7 [12]): 598.1 pg/mL
- Activity (RAW264.7 [14]): 519.8 pg/mL
- inhibition (RAW264.7 [16]): tde
- Activity (RAW264.7 [18]): 2360.2 pg/mL
- viability at 48 h, 10 µM [21]: 93.1%

Compound: CCOc1cc(/C=C2\SC(=O)NC2=O)ccc1OCc1nc(C)c(C)nc1C
- inhibition at 10 µM (RAW264.7 [1]): 30.7%

Compound: CCc1ccc(CCOc2ccc(/C=C3\OC(=O)C(Cl)=C3Cl)cc2)nc1
- inhibition at 10 µM (RAW264.7 [1]): 40.8%

Compound: CCOc1cc(/C=C2\OC(=O)C(Cl)=C2Cl)ccc1OCCc1ccccn1
- inhibition at 10 µM (RAW264.7 [1]): 50.4%

Compound: Cc1nc(C)c(COc2ccc(/C=C3\SC(=O)NC3=O)cc2)nc1C
- inhibition at 10 µM (RAW264.7 [1]): 19.3%

Compound: CCOc1cc(/C=C2\OC(=O)C(Cl)=C2Cl)ccc1OCc1ccccn1
- inhibition at 10 µM (RAW264.7 [1]): 36.8%

- inhibition [3]: inactive
- inhibition [4]: inactive
- inhibition [5]: Active
- inhibition [6]: inactive
- inhibition [9]: Active
- inhibition [13]: Active
- inhibition [15]: Active
- inhibition [17]: Active
- inhibition [19]: inactive
- inhibition [20]: inactive
Compound: CCc1ccc(CCOc2ccc(/C=C3\OC(=O)C(Br)=C3Br)cc2OC)nc1
- inhibition (RAW264.7 [7]): tde
- Activity (RAW264.7 [8]): 347.1 pg/mL
- Activity (RAW264.7 [10]): 2528.4 pg/mL
- inhibition at 10 µM (RAW264.7 [1]): 75.8%
- Activity (RAW264.7 [11]): 1110.5 pg/mL
- Activity (RAW264.7 [12]): 1705.9 pg/mL
- Activity (RAW264.7 [14]): 575.6 pg/mL
- inhibition (RAW264.7 [16]): tde
- Activity (RAW264.7 [18]): 6360 pg/mL
- viability at 48 h, 10 µM [21]: 98.1%

Compound: CCOc1cc(/C=C2\OC(=O)C(Br)=C2Br)ccc1OCc1ccccn1
- inhibition at 10 µM (RAW264.7 [1]): 42.2%

Compound: COc1cc(/C=C2\OC(=O)C(Cl)=C2Cl)ccc1OCCc1ccccn1
- inhibition at 10 µM (RAW264.7 [1]): 38.9%

Compound: COc1ccc2c(c1)c(CC(=O)O)c(C)n2C(=O)c1ccc(Cl)cc1 [INDOMETHACIN]
- inhibition (RAW264.7 [7]): tde
- Activity (RAW264.7 [8]): 366.5 pg/mL
- Activity (RAW264.7 [10]): 2989.6 pg/mL
- inhibition at 10 µM (RAW264.7 [1]): 31.3%
- Activity (RAW264.7 [11]): 1242 pg/mL
- Activity (RAW264.7 [12]): 2313.5 pg/mL
- Activity (RAW264.7 [14]): 612.6 pg/mL
- inhibition (RAW264.7 [16]): tde
- Activity (RAW264.7 [18]): 7645.9 pg/mL
- viability at 48 h, 10 µM [21]: 101%

Compound: COc1cc(/C=C2\SC(=O)NC2=O)ccc1OCc1nc(C)c(C)nc1C
- inhibition at 10 µM (RAW264.7 [1]): 24.9%

Compound: CCc1ccc(CCOc2ccc(/C=C3\OC(=O)C(Br)=C3Br)cc2)nc1
- inhibition at 10 µM (RAW264.7 [1]): 43.6%

Compound: COc1cc(/C=C2\OC(=O)C(Cl)=C2Cl)ccc1OCc1ccccn1
- inhibition at 10 µM (RAW264.7 [1]): 36.4%

Compound: CN(CCOc1ccc(CC2SC(=O)NC2=O)cc1)c1ccccn1 (stereo unspecified) [ROSIGLITAZONE]
- inhibition (RAW264.7 [7]): tde
- Activity (RAW264.7 [8]): 416.9 pg/mL
- Activity (RAW264.7 [10]): 3477.9 pg/mL
- inhibition at 10 µM (RAW264.7 [1]): 16.7%
- Activity (RAW264.7 [11]): 1293.8 pg/mL
- Activity (RAW264.7 [12]): 2783.9 pg/mL
- Activity (RAW264.7 [14]): 631.3 pg/mL
- inhibition (RAW264.7 [16]): tde
- Activity (RAW264.7 [18]): 8388.6 pg/mL
- viability at 48 h, 10 µM [21]: 99.7%

Compound: Cc1nc(C)c(COc2cccc(/C=C3\SC(=O)NC3=O)c2)nc1C
- inhibition at 10 µM (RAW264.7 [1]): 23.5%

Compound: COc1cc(/C=C2\OC(=O)C(Br)=C2Br)ccc1OCc1nc(C)c(C)nc1C
- inhibition at 10 µM (RAW264.7 [1]): 37.2%
